The target of assay [1] is T1, Thymidine kinase, cytosolic (Cricetulus griseus) (UniProt P09768).
T1 sequence (whole entry): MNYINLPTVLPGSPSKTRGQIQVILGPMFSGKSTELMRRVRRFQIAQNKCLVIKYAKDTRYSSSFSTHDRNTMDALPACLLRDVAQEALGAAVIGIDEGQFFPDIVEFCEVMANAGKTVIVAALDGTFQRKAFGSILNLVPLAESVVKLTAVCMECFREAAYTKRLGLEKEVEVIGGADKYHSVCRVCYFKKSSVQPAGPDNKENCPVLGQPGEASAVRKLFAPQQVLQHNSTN
In words: Activity at thymidine kinase in BHK21 (C13) cells at 350 uM after 30 mins relative to thymidine. Type of assay: cell-based. Conditions: Mesocricetus auratus. The gist of the method: (§1)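 Radiolabeled thymidine or 2'-deoxyuridine derivatives tested as substrates: 40 μL BHK21(C13) 100000g supernatant, Tris-HCl 0.05 M pH 8.0, ATP 5 mM, MgCl2 2.5 mM, no thymidine, 30 min at 37 °C. Products separated by paper electrophoresis in 0.05 M triethylammonium bicarbonate pH 7.6; radioactivity counted in the TMP region.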

Assay [2] addresses T1, Thymidine kinase, cytosolic (Cricetulus griseus). Nature of the assay: Inhibition of thymidine kinase in BHK21 (C13) cells using thymidine as substrate assessed as formation of TMP at 2 mM. Type of assay: cell-based. Conditions: Mesocricetus auratus. The procedure, abridged: (§2)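 BHK21(C13) 100000g supernatant in Tris-HCl 0.05 M pH 8.0, ATP 5 mM, MgCl2 2.5 mM, [14C]thymidine 3.6 μM, 10 min at 37 °C. Reaction stopped by boiling; [14C]TMP bound to DEAE-cellulose disks and counted by liquid scintillation, corrected for unincubated blanks.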

For assay [3] the target is unchanged. In words: Inhibition of thymidine kinase in BHK21 (C13) cells using thymidine as substrate assessed as formation of TMP at 4 mM. Type of assay: cell-based. Conditions: Mesocricetus auratus. The procedure, abridged: as §2
Assay [4] has the same target. In words: Activity at thymidine kinase in BHK21 (C13) cells at 60 uM after 30 mins relative to thymidine. The class given is cell-based. Conditions: Mesocricetus auratus. The gist of the method:
as §1

Assay [5] shares this target. In words: Inhibition of thymidine kinase in BHK21 (C13) cells using [14C]thymidine at 50 uM after 10 mins by liquid scintillation spectrometer analysis relative to control in presence of Mg2+. The class given is cell-based. As to conditions: Mesocricetus auratus.
Assay [6] shares this target. Nature of the assay: Inhibition of thymidine kinase in BHK21 (C13) cells using thymidine as substrate assessed as formation of TMP at 12 mM. Type of assay: cell-based. Conditions: Mesocricetus auratus. The procedure, abridged:
as §2

The target is the same in assay [7]. Nature of the assay: Activity at thymidine kinase in BHK21 (C13) cells at 54 to 542 uM after 30 mins relative to thymidine. Conditions: Mesocricetus auratus. The class given is cell-based. The procedure, abridged: as §1
Assay [8] has the same target. Nature of the assay: Inhibition of thymidine kinase in BHK21 (C13) cells using thymidine as substrate assessed as formation of TMP at 6 mM. As to conditions: Mesocricetus auratus. The class given is cell-based. The gist of the method:
as §2

Assay [9] addresses T2, Thymidine kinase 2, mitochondrial (Homo sapiens, UniProt O00142).
T2 sequence (O00142 whole entry): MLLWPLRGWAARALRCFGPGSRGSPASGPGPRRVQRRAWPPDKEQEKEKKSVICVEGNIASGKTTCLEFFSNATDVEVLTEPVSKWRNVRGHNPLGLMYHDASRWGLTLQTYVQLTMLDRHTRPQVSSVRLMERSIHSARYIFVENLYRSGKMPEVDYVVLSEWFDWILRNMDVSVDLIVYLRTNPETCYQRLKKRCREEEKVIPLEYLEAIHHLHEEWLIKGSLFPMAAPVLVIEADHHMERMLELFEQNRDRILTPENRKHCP
In words: Inhibition of human mitochondrial thymidine kinase.

The target in assay [10] is T3, Thymidine kinase, cytosolic (Homo sapiens, UniProt P04183).
T3 sequence (P04183 whole entry): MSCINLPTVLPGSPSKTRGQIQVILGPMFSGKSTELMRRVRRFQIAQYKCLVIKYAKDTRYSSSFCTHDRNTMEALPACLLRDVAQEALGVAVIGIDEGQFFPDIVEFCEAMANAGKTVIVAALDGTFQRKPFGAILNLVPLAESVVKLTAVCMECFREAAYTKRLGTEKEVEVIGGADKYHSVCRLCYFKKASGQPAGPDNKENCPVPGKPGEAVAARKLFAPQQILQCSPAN
In words: Inhibition of human cytoplasmic thymidine kinase.

Structures are written as SMILES. Active and inactive are the calls of the source. The calls are words filed in the database; no cut-off is given here.

In turn, `CC(=O)Nc1cn([C@H]2C[C@H](O)[C@@H](CO)O2)c(=O)[nH]c1=O` gave an Activity in assay [1] below 0.25%. In addition, the values for the inhibition in assay [2] and in [3] were 8% and 13%, respectively.
`CC(=O)NCCCC(=O)Nc1cn([C@H]2C[C@H](O)[C@@H](CO)O2)c(=O)[nH]c1=O` yielded an Activity in assay [4] below 0.25%.
`Cc1cn([C@H]2C[C@H](O)[C@@H](COP(=O)(O)OP(=O)(O)OP(=O)(O)O)O2)c(=O)[nH]c1=O`: in assay [5], the inhibition result is “Active”.
Turning to `CC(=O)NCc1cn([C@H]2C[C@H](O)[C@@H](CO)O2)c(=O)[nH]c1=O`, the inhibition in [6] and in [8] was 0% throughout. Besides, the Activity in [7] was below 0.25%.
In the case of `CCCc1cn([C@H]2C[C@H](O)[C@@H](CO)O2)c(=O)[nH]c1=O`, the Ki in assay [9] and in assay [10] was 20 µM in each case.

The inhibition is how much of the control response was suppressed. The Ki is the equilibrium dissociation constant of an inhibitor or competing ligand from its target.

Values taken from ChEMBL document CHEMBL3227986, “Design of species- or isozyme-specific enzyme inhibitors. 1. Effect of thymidine substituents on affinity for the thymidine site of hamster cytoplasmic thymidine kinase” (J Med Chem, 1979).
